The source made the active and inactive calls. The rule behind the calls is not given here.
Experiments:
[1] = target: T1, Serine/threonine-protein kinase mTOR (Homo sapiens, UniProt P42345); experiment: Inhibition of human mTOR at 1 uM using fluorescently labeled peptide substrate measured after 3 hrs by microfluidic mobility shift assay relative to control
In short: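 Single-concentration screen at 1 µM in duplicate wells, in a 23-kinase panel using microfluidic mobility shift. Compound was diluted from a 100x DMSO stock, with 1% DMSO final. Kinase (typically 1 nM), fluorescent peptide substrate (typically 1 µM), ATP at 1x Km and Mg2+ were incubated typically 3 h at 25 °C, then quenched with EDTA. Substrate and phospho-product were separated electrophoretically and quantified by fluorescence.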

[2] = Tmax in Swiss mouse at 1 mg/kg, po via gavage by LC-MS/MS analysis; type: ADME, organism-based; details: in vivo
In short: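 Female Swiss mice (n=3/group) were fasted overnight, then gavaged with compound in 0.5% CMC/0.5% Tween 80 at 10 mL/kg. Serial blood samples at 0.16, 0.5, 1, 2, 4, 6 and 8 h were taken into heparinized tubes and spun to plasma. Plasma was extracted with acetonitrile containing verapamil (400 ng/mL) and quantified by LC-MS/MS against plasma calibration curves. Tmax was derived from the concentration–time profile.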

[3] = Drug level in Swiss mouse brain at 30 mg/kg, po administered twice daily via gavage for 5 days and measured post last dose by LC-MS/MS analysis; type: ADME, organism-based; details: in vivo, 120 h, time 5 day
In short: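 Female Swiss mice (n=3) given 30 mg/kg in 0.5% CMC/Tween 80 by oral gavage twice daily for 5 days, with two vehicle controls. After sacrifice, liver, kidney, lung, uterus and brain were collected, homogenized in water and solvent-extracted. Drug concentration (ng/g) measured by LC-MS/MS.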

Homo sapiens = species on record: Homo sapiens; experiment: Channel blockade of human ERG G601S mutant expressed in mammalian expression system assessed as effect on surface expression of channel at 1 to 30 uM by HERG-Lite assay; details: dose microM 1-30
In short: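 HERG-lite assay scoring both channel blocking and trafficking inhibition, with test compound at 1, 10 and 30 µM. Geldanamycin (1 µM) served as the trafficking-inhibition reference and astemizole as the standard hERG binder.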

Cytochrome P450 3A4 = Cytochrome P450 3A4 (Homo sapiens, UniProt P08684); experiment: Inhibition of CYP3A4 in human liver microsomes using isoform-specific probe substrates preincubated for 5 mins followed by NADPH addition by LC-MS/MS analysis; type: ADME
In short: (§1)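 Human liver microsomes premixed with buffer and a CYP-specific FDA-recommended probe substrate, then spiked with inhibitor, in duplicate. After 5 min preincubation at 37 °C, reaction started with NADPH and run at 37 °C for a set time, then quenched. Metabolite formation quantified by HPLC/LC-MS/MS to derive the concentration giving 50% inhibition.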

[4] = AUC in Swiss mouse at 10 mg/kg, po via gavage by LC-MS/MS analysis; type: ADME, organism-based; set-up: dose 10 mg/kg; details: in vivo
In short: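 Female Swiss mice (n=3/group), fasted overnight, given single oral gavage dose in 0.5% CMC/0.5% Tween 80 (10 mL/kg) at 1, 3 or 10 mg/kg. Serial blood sampling at 0.16–8 h into heparinized tubes. Plasma extracted with acetonitrile containing verapamil internal standard and quantified by LC-MS/MS. Cmax, Tmax, AUC and t1/2 derived from the concentration–time profile.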

[5] = target: Sphingosine kinase 1 (Homo sapiens) (UniProt Q9NYA1); experiment: Inhibition of human SPHK1 at 1 uM using fluorescently labeled peptide substrate measured after 3 hrs by microfluidic mobility shift assay relative to control
In short: (§2)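 Single-concentration screen at 1 µM in duplicate, 1% final DMSO. Kinase (typically 1 nM), fluorescently labeled peptide substrate (typically 1 µM), ATP at Km and Mg²⁺ incubated about 3 h at 25 °C, then EDTA-quenched. Substrate and phosphorylated product separated by microfluidic electrophoresis and quantified by fluorescence.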

[6] = target: T1, Serine/threonine-protein kinase mTOR; experiment: Inhibition of recombinant human GST-tagged mTOR catalytic domain (1360 to 2549 residues) expressed in baculovirus expression system using GFP-4E-BP1 as substrate preincubated for 15 mins followed by substrate addition and measured after 60 mins by TR-FRET assay
In short: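 Recombinant mTOR (FRAP1) was preincubated 15 min with serially diluted compound (10 µM–0.0005 µM, DMSO) in kinase buffer, 10 µL reaction. GFP-4E-BP1 (400 nM final) and ATP (8 µM final) were added and the reaction ran 1 h at RT. Quench buffer with Tb-anti-p4E-BP1 (pThr46) was added for 1 h at RT. TR-FRET 520/486 nm ratio was fitted by four-parameter sigmoidal regression.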

Cytochrome P450 2C19 = Cytochrome P450 2C19 (Homo sapiens, UniProt P33261); experiment: Inhibition of CYP2C19 in human liver microsomes using isoform-specific probe substrates preincubated for 5 mins followed by NADPH addition by LC-MS/MS analysis; type: ADME; in short: as §1
[7] = target: Phosphatidylinositol 4,5-bisphosphate 3-kinase catalytic subunit alpha isoform (Homo sapiens) (UniProt P42336); experiment: Inhibition of human PI3kalpha at 1 uM using fluorescently labeled peptide substrate measured after 3 hrs by microfluidic mobility shift assay relative to control; in short: as §2
[8] = target: Phosphatidylinositol 4,5-bisphosphate 3-kinase catalytic subunit beta isoform (Homo sapiens) (UniProt P42338); experiment: Inhibition of human PI3kbeta at 1 uM using fluorescently labeled peptide substrate measured after 3 hrs by microfluidic mobility shift assay relative to control; in short: as §2
[9] = Toxicity in Swiss mouse assessed as discoloration of brain at 30 mg/kg, po administered twice daily via gavage for 5 days and measured post last dose; type: organism-based; details: in vivo, 120 h, time 5 day
In short: (§3)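 Female Swiss mice (3 treated, 2 controls) were gavaged twice daily for 5 days, with compound in 0.5% CMC and Tween 80. After the last dosing the animals were sacrificed. Liver, kidney, lung, uterus and brain were excised and inspected visually for morphology and color change.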

[10] = Toxicity in Swiss mouse assessed as effect on eyes at 10 mg/kg, po administered twice daily via gavage for 5 days and measuring daily during compound dosing; type: organism-based; details: in vivo, 120 h, time 5 day
In short: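 Female Swiss mice (3 treated, 2 vehicle controls) received oral gavage twice daily for 5 days, with compound formulated in 0.5% CMC and Tween 80. Body weight, body temperature, body coat, feed intake, eyes, feces and general activity were observed daily.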

[11] = Toxicity in Swiss mouse assessed as morphological changes in lung at 30 mg/kg, po administered twice daily via gavage for 5 days and measured post last dose; type: organism-based; details: in vivo, 120 h, time 5 day; in short: as §3
[12] = target: High affinity nerve growth factor receptor (Homo sapiens) (UniProt P04629); experiment: Inhibition of human TRKA at 1 uM using fluorescently labeled peptide substrate measured after 3 hrs by microfluidic mobility shift assay relative to control; in short: as §2
[13] = target: Dual specificity mitogen-activated protein kinase kinase 2 (Homo sapiens) (UniProt P36507); experiment: Inhibition of human MEK2 at 1 uM using fluorescently labeled peptide substrate measured after 3 hrs by microfluidic mobility shift assay relative to control; in short: as §2
[14] = Toxicity in Swiss mouse assessed as discoloration of liver at 30 mg/kg, po administered twice daily via gavage for 5 days and measured post last dose; type: organism-based; details: in vivo, 120 h, time 5 day; in short: as §3
[15] = Toxicity in Swiss mouse assessed as discoloration of kidney at 30 mg/kg, po administered twice daily via gavage for 5 days and measured post last dose; type: organism-based; details: in vivo, 120 h, time 5 day; in short: as §3

Sphingosine kinase 1 (Homo sapiens), sequence (Q9NYA1 whole entry): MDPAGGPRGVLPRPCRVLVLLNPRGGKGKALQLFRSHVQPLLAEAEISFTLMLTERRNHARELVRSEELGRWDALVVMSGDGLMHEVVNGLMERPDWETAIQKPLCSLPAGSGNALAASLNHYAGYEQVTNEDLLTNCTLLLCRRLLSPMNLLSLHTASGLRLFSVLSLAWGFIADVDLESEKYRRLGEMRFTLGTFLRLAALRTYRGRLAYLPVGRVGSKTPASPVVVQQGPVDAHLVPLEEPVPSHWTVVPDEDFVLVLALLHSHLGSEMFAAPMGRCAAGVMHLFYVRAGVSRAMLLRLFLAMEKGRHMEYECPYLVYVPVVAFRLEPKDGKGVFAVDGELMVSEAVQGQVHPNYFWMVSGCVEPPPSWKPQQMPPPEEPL
Cytochrome P450 2C19, sequence (P33261 whole entry, canonical isoform): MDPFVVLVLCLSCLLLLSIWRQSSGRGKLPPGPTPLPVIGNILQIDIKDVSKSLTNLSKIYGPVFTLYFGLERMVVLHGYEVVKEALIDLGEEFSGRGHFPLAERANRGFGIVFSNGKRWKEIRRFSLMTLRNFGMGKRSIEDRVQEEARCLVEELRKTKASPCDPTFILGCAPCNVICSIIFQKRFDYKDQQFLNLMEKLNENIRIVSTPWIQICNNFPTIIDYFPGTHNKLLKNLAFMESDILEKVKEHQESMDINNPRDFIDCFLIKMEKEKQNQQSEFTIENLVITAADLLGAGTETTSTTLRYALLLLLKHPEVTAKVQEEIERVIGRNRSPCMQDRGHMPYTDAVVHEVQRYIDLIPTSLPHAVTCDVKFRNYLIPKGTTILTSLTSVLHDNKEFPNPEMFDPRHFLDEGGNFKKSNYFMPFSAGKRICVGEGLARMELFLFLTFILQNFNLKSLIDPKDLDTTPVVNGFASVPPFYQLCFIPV
Cytochrome P450 3A4, sequence (P08684 whole entry, canonical isoform): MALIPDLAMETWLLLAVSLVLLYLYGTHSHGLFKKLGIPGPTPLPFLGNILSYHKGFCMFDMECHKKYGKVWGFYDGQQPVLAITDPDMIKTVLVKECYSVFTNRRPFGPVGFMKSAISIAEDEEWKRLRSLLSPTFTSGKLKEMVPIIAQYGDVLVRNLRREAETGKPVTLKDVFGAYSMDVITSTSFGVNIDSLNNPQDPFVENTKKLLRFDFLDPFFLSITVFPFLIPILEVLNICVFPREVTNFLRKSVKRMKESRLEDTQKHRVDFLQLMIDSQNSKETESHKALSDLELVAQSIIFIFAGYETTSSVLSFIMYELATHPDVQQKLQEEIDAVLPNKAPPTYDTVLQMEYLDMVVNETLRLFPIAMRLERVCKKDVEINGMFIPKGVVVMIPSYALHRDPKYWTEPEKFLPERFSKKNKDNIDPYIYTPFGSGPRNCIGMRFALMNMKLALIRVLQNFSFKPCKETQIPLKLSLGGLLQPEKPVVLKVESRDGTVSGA
High affinity nerve growth factor receptor (Homo sapiens), sequence (P04629 33-796 limits assumed): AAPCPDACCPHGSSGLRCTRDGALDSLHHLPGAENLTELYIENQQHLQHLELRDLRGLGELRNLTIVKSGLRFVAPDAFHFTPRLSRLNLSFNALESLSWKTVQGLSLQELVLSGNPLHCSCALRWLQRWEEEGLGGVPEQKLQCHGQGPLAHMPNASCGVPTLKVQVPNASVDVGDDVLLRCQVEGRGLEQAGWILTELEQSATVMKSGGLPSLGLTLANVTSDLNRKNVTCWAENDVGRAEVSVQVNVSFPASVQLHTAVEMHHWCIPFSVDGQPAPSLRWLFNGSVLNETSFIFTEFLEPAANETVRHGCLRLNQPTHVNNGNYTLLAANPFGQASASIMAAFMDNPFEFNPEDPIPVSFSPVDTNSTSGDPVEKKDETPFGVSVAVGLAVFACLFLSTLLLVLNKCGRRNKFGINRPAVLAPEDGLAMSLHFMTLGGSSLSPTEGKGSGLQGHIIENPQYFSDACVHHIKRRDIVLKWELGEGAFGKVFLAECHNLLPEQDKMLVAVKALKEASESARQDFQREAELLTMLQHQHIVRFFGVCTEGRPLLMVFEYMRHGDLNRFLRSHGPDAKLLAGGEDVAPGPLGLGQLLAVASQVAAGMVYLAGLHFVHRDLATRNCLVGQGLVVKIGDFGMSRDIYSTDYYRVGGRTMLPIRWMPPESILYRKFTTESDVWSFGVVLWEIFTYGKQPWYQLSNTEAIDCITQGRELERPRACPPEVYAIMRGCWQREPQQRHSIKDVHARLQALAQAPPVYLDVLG
Dual specificity mitogen-activated protein kinase kinase 2 (Homo sapiens), sequence (P36507 whole entry): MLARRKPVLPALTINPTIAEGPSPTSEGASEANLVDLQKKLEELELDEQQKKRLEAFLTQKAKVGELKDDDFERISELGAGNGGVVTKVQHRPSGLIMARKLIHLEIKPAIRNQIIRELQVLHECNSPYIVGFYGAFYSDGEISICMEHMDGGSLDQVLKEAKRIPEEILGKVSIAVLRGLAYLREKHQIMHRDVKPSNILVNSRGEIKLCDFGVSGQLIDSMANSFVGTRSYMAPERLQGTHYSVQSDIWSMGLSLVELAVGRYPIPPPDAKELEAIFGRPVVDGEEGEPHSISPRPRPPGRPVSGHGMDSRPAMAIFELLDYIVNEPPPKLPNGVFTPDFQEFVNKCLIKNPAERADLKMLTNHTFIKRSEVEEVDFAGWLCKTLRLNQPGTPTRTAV
Phosphatidylinositol 4,5-bisphosphate 3-kinase catalytic subunit beta isoform (Homo sapiens), sequence (P42338 whole entry, looked up, canonical isoform): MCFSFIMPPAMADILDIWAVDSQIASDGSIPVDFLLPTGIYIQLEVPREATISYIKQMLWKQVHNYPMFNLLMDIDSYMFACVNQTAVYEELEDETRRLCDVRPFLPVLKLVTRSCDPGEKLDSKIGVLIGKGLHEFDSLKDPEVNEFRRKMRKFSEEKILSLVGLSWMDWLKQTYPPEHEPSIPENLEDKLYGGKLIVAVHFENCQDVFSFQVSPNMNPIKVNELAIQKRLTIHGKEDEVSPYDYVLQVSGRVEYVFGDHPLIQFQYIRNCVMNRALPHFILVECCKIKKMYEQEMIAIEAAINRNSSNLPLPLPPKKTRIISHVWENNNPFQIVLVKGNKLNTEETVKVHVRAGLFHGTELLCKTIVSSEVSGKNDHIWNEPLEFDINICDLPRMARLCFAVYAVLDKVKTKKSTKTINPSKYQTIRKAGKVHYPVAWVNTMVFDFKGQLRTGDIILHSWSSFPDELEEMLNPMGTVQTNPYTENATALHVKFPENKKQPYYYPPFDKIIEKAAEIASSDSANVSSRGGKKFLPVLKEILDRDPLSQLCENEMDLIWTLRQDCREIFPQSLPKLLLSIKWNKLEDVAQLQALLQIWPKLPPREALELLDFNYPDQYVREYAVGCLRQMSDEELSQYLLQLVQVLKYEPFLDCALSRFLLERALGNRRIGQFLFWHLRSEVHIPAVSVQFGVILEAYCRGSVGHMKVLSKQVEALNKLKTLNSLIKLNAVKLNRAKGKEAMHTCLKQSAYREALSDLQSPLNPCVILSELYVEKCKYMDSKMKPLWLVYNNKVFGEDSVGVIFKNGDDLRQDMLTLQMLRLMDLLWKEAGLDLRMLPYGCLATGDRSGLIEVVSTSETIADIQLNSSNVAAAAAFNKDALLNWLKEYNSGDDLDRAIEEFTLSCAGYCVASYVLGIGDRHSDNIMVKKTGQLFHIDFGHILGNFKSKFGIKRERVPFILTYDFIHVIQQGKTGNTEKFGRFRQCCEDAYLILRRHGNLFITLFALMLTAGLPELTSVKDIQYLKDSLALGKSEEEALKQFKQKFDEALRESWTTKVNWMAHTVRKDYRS
Phosphatidylinositol 4,5-bisphosphate 3-kinase catalytic subunit alpha isoform (Homo sapiens), sequence (P42336 whole entry, canonical isoform): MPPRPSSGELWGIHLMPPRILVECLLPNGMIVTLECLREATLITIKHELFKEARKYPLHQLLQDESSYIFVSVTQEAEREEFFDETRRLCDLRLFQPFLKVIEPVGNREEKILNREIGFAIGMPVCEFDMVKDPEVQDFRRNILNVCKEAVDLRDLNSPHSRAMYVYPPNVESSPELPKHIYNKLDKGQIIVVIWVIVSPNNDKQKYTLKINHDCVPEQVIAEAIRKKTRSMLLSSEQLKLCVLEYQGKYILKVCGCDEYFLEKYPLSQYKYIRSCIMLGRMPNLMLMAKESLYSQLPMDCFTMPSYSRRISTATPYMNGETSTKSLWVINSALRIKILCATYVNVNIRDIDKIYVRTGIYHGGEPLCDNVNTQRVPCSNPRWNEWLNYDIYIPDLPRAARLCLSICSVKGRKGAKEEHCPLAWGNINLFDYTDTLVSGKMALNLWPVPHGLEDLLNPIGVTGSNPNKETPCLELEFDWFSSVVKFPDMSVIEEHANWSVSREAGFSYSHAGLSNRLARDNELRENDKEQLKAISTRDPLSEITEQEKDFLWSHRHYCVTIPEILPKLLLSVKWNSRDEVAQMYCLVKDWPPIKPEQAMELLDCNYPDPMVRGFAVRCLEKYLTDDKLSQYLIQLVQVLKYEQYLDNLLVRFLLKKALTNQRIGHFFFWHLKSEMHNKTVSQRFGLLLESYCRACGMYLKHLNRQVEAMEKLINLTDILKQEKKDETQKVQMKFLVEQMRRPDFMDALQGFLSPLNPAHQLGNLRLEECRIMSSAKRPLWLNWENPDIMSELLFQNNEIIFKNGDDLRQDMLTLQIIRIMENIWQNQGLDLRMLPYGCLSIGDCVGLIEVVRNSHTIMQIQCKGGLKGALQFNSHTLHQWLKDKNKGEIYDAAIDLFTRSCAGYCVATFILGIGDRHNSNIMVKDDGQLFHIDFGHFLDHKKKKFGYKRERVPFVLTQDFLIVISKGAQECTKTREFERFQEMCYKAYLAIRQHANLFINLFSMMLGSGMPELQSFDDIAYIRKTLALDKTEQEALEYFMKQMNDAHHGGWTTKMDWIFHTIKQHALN

With `CN(C)C(=O)c1ccc(Oc2nc(-c3cnc(N)s3)nc(N3CCOCC3)n2)cc1` the inhibition [1] was 89%, the Tmax [2] was 1.33 h and the Drug uptake [3] was “Not Active”. The Activity (Homo sapiens) was “Active”, the IC50 (Cytochrome P450 3A4) was > 10 µM and the AUC [4] was 76.4 µM·h. The inhibition [5] was -1%, the IC50 [6] was 0.01 µM and the IC50 (Cytochrome P450 2C19) was > 10 µM. For the same compound, the inhibition [7] was 86%, the inhibition [8] was 42% and the Activity [9] was “Non-Toxic”. For the same compound, the Activity [10] was “Non-Toxic”, the Activity [11] was “Non-Toxic” and the inhibition [12] was 3%. The inhibition [13] was 1%, the Activity [14] was “Toxic” and the Activity [15] was “Non-Toxic”.
